Measurements: ChEMBL document CHEMBL4130464, “Cytotoxic Prenylated Stilbenes Isolated from Macaranga tanarius” (J Nat Prod, 2017)
Non-standard residues stand in square brackets, D forms with d. Residues, ends and D or L forms follow the SMILES beside them. *: point of attachment. Dolaproine = CO[C@@H]([C@@H]1CCCN1)[C@@H](C)C(=O)O; Dil = CC[C@H](C)[C@H](NC)[C@@H](CC(=O)O)OC; X1 = C[C@@H](N*)[C@@H](O)c1ccccc1; NMeV = CN[C@H](C(=O)O)C(C)C

Assays:
[1] = tested on: U-87 MG; assay: Antiproliferative activity against human U87 cells after 72 hrs by MTS assay; type: functional, cell-based, U-87MG ATCC
Summary of the method: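 U87 human glioblastoma cells (ATCC) kept in DMEM with 10% FCS and 1% glutamine at 37 °C, 5% CO2. Seeded at 2.5 × 10^3 cells/well, exposed after 24 h to compounds at 1 and 10 μM final for 72 h. […] added 2 h before reading absorbance at 490 nm. Percent cytotoxicity index (treated/control OD490 × 100) from three experiments.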

[2] = tested on: A549; assay: Antiproliferative activity against human A549 cells after 72 hrs by MTS assay; type: functional, cell-based; conditions: A549, 72 h
Summary of the method: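 A549 human lung cancer cells (ATCC) grown in RPMI 1640 with 10% FCS and 1% glutamine at 37 °C, 5% CO2. Cells seeded at 2.5 × 10^3 per well and cultured 24 h, then treated at 1 and 10 μM final for 72 h. […] added for 2 h, absorbance read at 490 nm. Cytotoxicity index (OD490treated/OD490control × 100) taken from three experiments.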

EC50 [1] [µM]	EC50 [2] [µM]	Structure (SMILES)
5.4	7	CC(C)=CCC/C(C)=C/Cc1cc(/C=C/c2cc(O)c(CC=C(C)C)c(O)c2)cc(O)c1O [MAPPAIN]
0.045	0.8	CC(C)=CCc1c(O)cc(/C=C/c2cc(O)c3c(c2)C[C@@H]2C(C)(C)[C@H](O)CC[C@@]2(C)O3)cc1O [SCHWEINFURTHIN G]
0.1	> 10	CC(C)=CCc1c(O)cc(/C=C/c2cc(O)c(O)c(C/C=C(\C)CCC(O)C(C)(C)O)c2)cc1O (stereo not drawn)
0.45	0.24	CC(C)=CCC[C@]1(C)Oc2c(O)cc(/C=C/c3cc(O)c4c(c3)OC(C)(C)C(O)C4)cc2C[C@@H]1O (stereo partly drawn)
> 10	> 10	CC(C)=CCC/C(C)=C/Cc1cc(/C=C/c2cc(O)cc(Oc3ccc4c(c3)O[C@H](c3ccc(C/C=C(\C)CCC=C(C)C)c(O)c3O)[C@@H]4O)c2)cc(O)c1O
0.025	> 10	CC(C)=CCC/C(C)=C/CC/C(C)=C/Cc1c(O)cc(/C=C/c2ccc(O)c(O)c2)cc1O
0.05	> 10	CC(C)=CCc1c(O)cc(/C=C/c2cc(O)c3c(c2)C[C@@H]2C(C)(C)[C@H](O)C[C@H](O)[C@@]2(C)O3)cc1O
7	> 10	COc1cc(/C=C/c2cc(O)c(CC=C(C)C)c(O)c2)cc(C/C=C(\C)CCC=C(C)C)c1O
0.5	> 10	C/C(=C\Cc1cc(/C=C/c2cc(O)c3c(c2)OC(C)(C)[C@@H](O)C3)cc(O)c1O)CCC(O)C(C)(C)O (stereo partly drawn)
0.25	0.73	CC(C)=CCC/C(C)=C/Cc1cc(/C=C/c2cc(O)c3c(c2)OC(C)(C)[C@@H](O)C3)cc(O)c1O

Structure (SMILES)	EC50 [1] [µM]	EC50 [2] [µM]
CC[C@H](C)[C@@H]([C@@H](CC(=O)N1CCC[C@H]1[C@H](OC)[C@@H](C)C(=O)N[C@H](C)[C@@H](O)c1ccccc1)OC)N(C)C(=O)[C@@H](NC(=O)[C@@H](NC)C(C)C)C(C)C (H-[NMeV]V[Dil][Dolaproine]-X1)	0.0002	0.0005
CC(C)=CCc1c(O)cc(/C=C/c2cc(O)c3c(c2)C[C@@H]2C(C)(C)[C@H](O)[C@H](O)C[C@@]2(C)O3)cc1O [VEDELIANIN]	0.03	0.19
COc1cc(/C=C/c2cc(O)c(CC=C(C)C)c(O)c2)cc2c1O[C@]1(C)CC[C@@H](O)C(C)(C)[C@H]1C2 [SCHWEINFURTHIN F]	0.24	1.5
COc1cc(/C=C/c2cc(O)c(CC=C(C)C)c(O)c2)cc2c1O[C@]1(C)C[C@@H](O)[C@@H](O)C(C)(C)[C@H]1C2 [SCHWEINFURTHIN E]	0.2	0.26
